Laboratory results taken from ChEMBL document CHEMBL1154154, “Synthesis and pharmacological evaluation of 1,3,4-oxadiazole bearing bis(heterocycle) derivatives as anti-inflammatory and analgesic agents” (Eur J Med Chem, 2009).

Key:
Rattus norvegicus = experiment: Antiinflammatory activity in albino rat assessed as inhibition of carrageenan-induced paw edema at 100 mg/kg, po administered 1 hr prior to carrageenen challenge measured after 3 hrs relative to control; assay type: functional
In short: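 Four rats per group got 100 mg/kg po, 1 h before subplantar injection of 1% Type IV lambda carrageenan suspension into the right hind paw. Vehicle controls got 0.5% sodium carboxymethyl cellulose (10 mL/kg) and the positive control got ibuprofen 100 mg/kg. Paw volume was read by plethysmograph water displacement immediately and at 3 h. Edema was compared statistically with vehicle controls as percent inhibition.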

Mus musculus = experiment: Analgesic activity in albino mouse assessed as reduction in acetic acid-induced writhing response at 100 mg/kg, po administered 1 hr prior to acetic acid challenge relative to control; assay type: functional; parameters: scale not given: the % may be the effect or the level left
In short: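 Six mice per group got compound po at 100 mg/kg, 1 h before ip 0.6% acetic acid (10 mL/kg). Total writhes were counted over an observation window starting 5 min after the acetic acid injection. Aspirin at 100 mg/kg po was the positive control.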

Compound	inhibition in vivo at 100 mg/kg (Rattus norvegicus)	Activity (Mus musculus)
CC(C)Cc1ccc(C(C)C(=O)O)cc1 (configuration not stated) [IBUPROFEN]	70.7%	–
CC(=O)Oc1ccccc1C(=O)O [ASPIRIN]	–	57.3%
